Reference: ChEMBL document CHEMBL4513216, “Probing the Open Global Health Chemical Diversity Library for Multistage-Active Starting Points for Next-Generation Antimalarials” (ACS Infect Dis, 2020)

Assay: Toxicity liver stage against HepG2, at 10uM
Assay type: cell-based
Design: test concentration 10 uM, cell line HepG2-A16-CD81EGFP
Conditions: human, HepG2-A16-CD81EGFP cells; read-out: INHIBITION
Summary of the method: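 Uninfected HepG2-A16-CD81EGFP cells, 3 × 10^3 per well, 1536-well, plated on prespotted compound at 10 μM final, parasite-free screening media added to match infected plates; puromycin 10 μM positive, DMSO 0.5% negative; run in parallel with 48 h PbLuc assay at 37 °C, 5% CO2; viability by CellTiter-Glo luminescence, normalized to controls.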

Row | Structure (SMILES) | cytotoxicity at 10 µM [%]
1 | CCS(=O)(=O)c1ccc2oc([C@H]3CCN(Cc4ccccc4)C3)nc2c1 | 4.03
2 | CN(CCc1ccccn1)C(=O)c1cnn(-c2ccccc2F)c1N | -4.85
3 | Cc1csc2cc(C(=O)NC3CC3)cnc12 | -0.697
4 | CNC(=O)c1nc2c(s1)CCN(C(=O)c1cccc(OC)c1)CC2 | 9.84
5 | Cc1nc(CN2C(=O)C[C@@H]3[C@@H]2CCN3S(C)(=O)=O)cs1 | -131
6 | N#Cc1cccc(N2CCCC3(C2)CN(c2nncs2)CCO3)c1 (configuration not stated) | 0.922
7 | COc1cc(CC(O)CC#N)c(OC)c2c1OCO2 (configuration not stated) | -6.32
8 | CS(=O)(=O)N1CCN(C(=O)CCC2CCCO2)CC1 (configuration not stated) | 0.815
9 | CN(C)c1cc(C(F)(F)F)nc(N2CCCC2c2ccccn2)n1 (configuration not stated) | 5.36
10 | COCc1ccccc1NC(=O)CCNC(=O)c1ccoc1 | -3.94
11 | CCN(CC(=O)NC(C)C)C(=O)c1csc(Cc2ccccc2)n1 | -5.43
12 | CN(Cc1nc2ccccc2[nH]1)C(=O)CN(C)c1ccc(Cl)cn1 | -2.66
13 | COc1ccccc1C(NC(=O)CN(C)C(C)C)c1noc(C)n1 (configuration not stated) | -3.21
14 | NC(=O)CSc1ccccc1NCc1nc(Cc2ccccc2)no1 | 7.04
15 | Cc1cc(CNC(=O)NCC(O)c2cccc(F)c2)no1 (configuration not stated) | 3.1
16 | COc1ccc(CN2CCN(Cc3nccn3C)C(C)C2)cc1F (configuration not stated) | 2.42
17 | O=C(c1ccc(NCc2cccc(F)c2)cc1)N1CCC(CO)CC1 | 6.21
18 | COC1CCN(c2ccc(F)cc2CN(C)C(=O)c2cc[nH]n2)CC1 | -4.32
19 | COCCSCC(=O)NCc1ccc(N(C)C)cc1 | 19
20 | CC(=O)c1cc(C(=O)N2CCN(C)Cc3ccccc32)n(C)c1 | 7.85
21 | CN(C)C1CCCN(C(=O)NCCC(C)(C)C)C1 (configuration not stated) | -0.317
22 | CCOCCNC1(c2ccc(Cl)cc2)CCOCC1 | -3.75
23 | CCC(C)NC(=O)c1cncc(Br)c1 (configuration not stated) | 1.24

Row | Structure (SMILES) | cytotoxicity at 10 µM [%]
24 | Cc1[nH]ccc1C(=O)NC1CCC(N2C(=O)CCC2=O)CC1 (configuration not stated) | -3.81
25 | N#Cc1cnc(NC2CCN(C(=O)C3CCCCC3)CC2)c(Cl)c1 | -3.75
26 | O=C(NCC(O)c1ccc(F)cc1F)c1ccccc1 (configuration not stated) | 4.15
27 | CCC(C)NC(=O)c1ccc(CNC(=O)COC)cc1 (configuration not stated) | 10.7
28 | NC(=O)CN1CCC(NC2CSCCc3ccccc32)CC1 (configuration not stated) | -3.21
29 | Cc1nn(C)c(N2CCOCC2)c1CNC1CCS(=O)(=O)C1 (configuration not stated) | -3.99
30 | CCc1ccc(C2COCCN2C(=O)NCc2cccc(C#N)c2)o1 (configuration not stated) | -0.838
31 | CC(Cn1ccnc1)NS(=O)(=O)c1ccc(F)c(Cl)c1 (configuration not stated) | 9.25
32 | N#Cc1ccnc(N2CCN(CC(O)c3ccccc3)CC2)c1 (configuration not stated) | 0.587
33 | O=C(CCc1ccccc1Br)NCC(=O)NCc1ccccc1 | 0.988
34 | O=C(c1ccn(-c2cccc(F)c2)n1)N1CCN(CC2CC2)CC1 | -7.54
35 | Cc1cc(NC(=O)c2ccc(Br)cc2F)n(C)n1 | 3.42
36 | CCCNC(=O)COc1ccc(-c2ccccc2)nc1 | 6.16
37 | Cc1ccc(C(=O)Nc2ccc(N(C)C)cn2)n1C | -2.48
38 | CCN(CC)C(=O)CN(C)CCn1nc2ccccn2c1=O | -149
39 | O=C(NCCc1cccs1)NC1CCN(c2ncccn2)CC1 | -141
40 | COCCn1ccc(NC(=O)Nc2ccc(C)cc2)n1 | 2.19
41 | Fc1ccc(C2CCCN2Cc2nnnn2C2CC2)cc1 (configuration not stated) | 15.5
42 | CCOc1ccc(N2CCC(C(O)c3ccccc3)CC2)nn1 (configuration not stated) | -2.2
43 | O=S(=O)(NCCN1CC=CC1)c1ccc(Cl)cc1 | -6.04
44 | CS(=O)(=O)CCOCCNc1ccc(C#N)cc1F | -3.34
45 | Cc1cc(C(=O)Nc2cccn(Cc3ccccc3)c2=O)no1 | -1.55
46 | O=C(NCC1CCOC1)c1csc(Cc2ccccc2)n1 (configuration not stated) | -118

Row | Structure (SMILES) | cytotoxicity at 10 µM [%]
47 | COCCNC(=O)c1nn(-c2cccc(C(C)C)c2)cc1O | -2.35
48 | CN(C)C(=O)CN1CCCc2c(F)cc(Br)cc21 | -0.682
49 | O=C(CCc1ccccn1)N1CCSC2(CCCCC2)C1 | 0.547
50 | CN(C)c1ccc(NC(=O)NCc2cccs2)cn1 | -1.15
51 | O=C(c1cc(F)ccc1O)N1CCN(C2CCSC2)CC1 (configuration not stated) | 0.773
52 | Cc1ccc(NC(=O)CS(=O)(=O)NC2CCC(C)CC2)nc1 (configuration not stated) | -9.24
53 | COc1ccc(Br)cc1CCC(=O)N1CCC(O)CC1 | -1.96
54 | Cc1noc(C)c1CCc1nc(C2CCOC2)no1 (configuration not stated) | -4
55 | CSCCC(NC(N)=O)C(=O)N1CCC(Cc2ccccc2)CC1 (configuration not stated) | 1.28
56 | CCCn1nc(-c2nc(COc3ccccc3)no2)ccc1=O | -2.74
57 | O=C1CCC2(CCCN(C(=O)c3ncc[nH]3)C2)CN1CCc1c[nH]cn1 (configuration not stated) | -2.47
58 | CC(C)=CCCC(C)CN1CCC(n2cc(C(C)(C)O)nn2)CC1 (configuration not stated) | -2.27
59 | O=C(C1CCCC1)N1CCN(Cc2ccncc2)[C@@H]2CS(=O)(=O)C[C@@H]21 | -1.79
60 | COc1ccccc1[C@@H]1CN(C(=O)Cc2csc(C)n2)C[C@H]1C(=O)O | -8.25
61 | CCN1CCN(C[C@@H]2CN(c3ncc(Cl)cc3F)C[C@@H]2CO)CC1 | -7.06
62 | CCN(CCO)C(=O)C1CCC(=O)N(Cc2cccc(OC)c2)C1 (configuration not stated) | -9.49
63 | CCc1cnc(NCC(c2cccnc2)N2CCOCC2)nc1 (configuration not stated) | 9.6
64 | COc1ccccc1OCCCN1C(=O)CCNC1=O | -3.7
65 | COCC(c1ccccn1)N(C)C(=O)c1cc(-c2ccccc2O)n[nH]1 (configuration not stated) | -1.84
66 | CC1(C)OC(=O)N(CC(=O)N2CCC(c3ccccc3F)C2)C1=O (configuration not stated) | 0.189
67 | CCn1c(N)nc2cc(C(=O)NCCNc3ncccc3C)cnc21 | -5.98
68 | CN(C)C(=O)CN1CCN(c2ncccn2)[C@@H]2CS(=O)(=O)C[C@@H]21 | -3.01
69 | CCOCCNc1nc(-c2ccncc2)nc2c1CCNCC2 | -136

Row | Structure (SMILES) | cytotoxicity at 10 µM [%]
70 | CCO[C@H]1CN(C)C[C@@H]1NC(=O)c1c[nH]nc1C1CCCCC1 | -5.56
71 | CCC1=NOC(CNCc2cnc(-c3ccccc3C)s2)C1 (configuration not stated) | -5.92
72 | CCc1ccc2nc(C)cc(C(=O)NC3CCCCNC3=O)c2c1 (configuration not stated) | -8.48
73 | CN(Cc1cnc(N)nc1)C(=O)C1CC(=O)N(Cc2ccncc2)C1 (configuration not stated) | 0
74 | Nc1cccc(-c2cccc3ccnn23)n1 | -5.74
75 | N#Cc1cccnc1N1CCCC(CO)(Cc2cccc(Cl)c2)C1 (configuration not stated) | 6.29
76 | O=C1CCC2(CCN(Cc3cscn3)CC2)CN1CCCO | -5.26
77 | CN(Cc1nccn1C)c1ccc(-c2nccn2C)nn1 | -6.45
78 | COc1ccc2c(c1)OCC(Cc1ccc(N)cn1)C2 (configuration not stated) | -1.91
79 | COc1ccc(F)c(-c2cc(NCCO)nc(N)n2)c1 | -1.21
80 | CN(C)C[C@@H]1CN(C2CCN(c3ccc(Cl)cc3)CC2)C[C@@H]1CO | -9.14
81 | Cc1ccc([C@H]2CN(C(=O)CC3CCC3)C[C@@H]2N)o1 | 5.89
82 | O=S1(=O)C[C@@H]2[C@H](C1)N(S(=O)(=O)N1CCCC1)CCN2Cc1ccccc1 | -2.59
83 | c1csc(N2CCN(Cc3cc4n(n3)CCNC4)CC2)n1 | -3.59
84 | CCN(CC)C(CNS(=O)(=O)NCc1ccccc1)c1ccco1 (configuration not stated) | 1.53
85 | O=C1O[C@@H]2CN(CCc3ccccc3)C[C@@H]2N1CCCN1CCOCC1 | -3.2
86 | Cc1cc(C)c(C(=O)N2CCOCC2c2c(C)nn(C)c2C)o1 (configuration not stated) | -2.48
87 | O=C(c1ccsc1)N1CCC(Nc2cccnn2)CC1 | -7.58
88 | CC(C)(C)c1ncc(C(=O)NCCNC(=O)c2cccs2)s1 | -1.56
89 | COc1c(CNCCNC(=O)c2cccs2)c(C)nn1C | -0.373
90 | Cc1ncsc1C(=O)NCCNC(=O)Cc1cccc(F)c1 | -0.0716
91 | CCOc1cc(C)nc(N2CCN(C(=O)Cn3cc(C)cn3)CC2)n1 | -5.43
92 | CS(=O)(=O)NC1CCCN(C(=O)COCc2ccccc2)C1 (configuration not stated) | -5.28

Row | Structure (SMILES) | cytotoxicity at 10 µM [%]
93 | CN(CC(=O)N1CCCCC1Cn1cccn1)C1CC1 (configuration not stated) | -3.45
94 | CN(CC(=O)NCc1cccnc1N1CCCCC1)C(=O)c1cccs1 | -14.8
95 | CCn1cnnc1CNC(=O)N1CCC(CN2CCCCCC2)CC1 | -8.57
96 | Cc1nc(C2CCCN2C(=O)CCn2cncn2)no1 (configuration not stated) | -17.8
97 | O=C(c1cccc(F)c1)N1CCCN(Cc2cscn2)CC1 | -3.13
98 | Cc1cnn(CC2CCCN2C(=O)c2ccc(F)cc2Cl)c1 (configuration not stated) | 2.99
99 | Cc1cnn(CC2CN(CC(=O)N(C)Cc3ccsc3)CCO2)c1 (configuration not stated) | -10.6
100 | O=C(c1ccccc1-n1cccn1)N1CCC(Nc2cccnn2)CC1 | -15.9
101 | CN(C)c1cc(CNC(=O)c2n[nH]c(=O)c3ccccc23)ccn1 | -3.79
102 | CN(C)CCNC(=O)c1sc2ccccc2c1C1CCC(CN)CC1 (configuration not stated) | -15.3
103 | CN(Cc1ccco1)C1CCC12CCN(C(=O)c1ccco1)CC2 (configuration not stated) | -10.9
104 | O=C1[C@H]2CN(Cc3ccc(F)cc3)C[C@H]2CN1c1cncnc1 | -2.32
105 | O=C(NCC1CN(c2ncccn2)Cc2nccn2C1)c1cccnc1 (configuration not stated) | -143
106 | Cc1noc(C)c1CN1CCO[C@H]2[C@H](Oc3ccccn3)CC[C@@H]21 | -6.69
107 | CC(C)N1[C@H](CN2CCCC2)C[C@@H]2CN(Cc3ccoc3)CC[C@@H]21 | -157
108 | COc1c(CNC2(c3noc(C)n3)CCC2)c(C)nn1C | 4.2
109 | CCc1cnc(N2C[C@@H](NC(=O)c3cscn3)[C@H]3COC[C@H]32)nc1 | -127
110 | CNC(=O)C(C)(C)N1CCC[C@H]1C(=O)NCCN1CCCC1 | -2.3
111 | O=C(c1cnc2ccccc2c1)N1CCC2(CCN2c2ncccn2)C1 (configuration not stated) | -122
112 | COc1ccccc1CN1CC[C@]2(C[C@@H](OC)CO2)C1 | -5.35
